Screens as filed in PubChem BioAssay.
An excerpt weighted towards active compounds, which were near 2.1% of everything screened.
beta cell repl – inducers of MIN6 beta-cell proliferation, primary screen, ATP luminescence, uHTS. proliferation, % at 10 µM. MIN6 cells proliferation, ATPlite luminescence, 48 h; cells starved in 0.2% serum; 100% = growth in 10% serum. 0.29% of 330,000 active;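 active means compounds whose signal lies at least 3.5 SD above the mean of all wells on their plate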
TLR9-MyD88 inh – inhibitors of TLR9-MyD88 association in cells, primary screen, cell-based, CHO, BLA complementation, fluorescence. Toll-like receptor 9 (Homo sapiens) + Myeloid differentiation primary response protein …. CCF4 FRET ratio. inhibition, % at 4.98 µM. 0.21% of 340,000 active. AID 504734, 2011;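 active means inhibition above the mean over all tested compounds plus 3 SD, cut at about 21% in these data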
MC4R antag cAMP – MC4R antagonists of cAMP signaling, primary screen, cell-based, TR-FRET, antagonist arm of biased-ligand search. MC4R-expressing cells, MTII-stimulated cAMP, LANCE TR-FRET. 0.48% of 360,000 active. inhibition, % at 6.5 µM;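 active means inhibition above its plate's cutoff, the mean of tested wells on that plate plus 3 SD, cut at about 29% in these data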
Target sequence (P32245 whole entry, looked up): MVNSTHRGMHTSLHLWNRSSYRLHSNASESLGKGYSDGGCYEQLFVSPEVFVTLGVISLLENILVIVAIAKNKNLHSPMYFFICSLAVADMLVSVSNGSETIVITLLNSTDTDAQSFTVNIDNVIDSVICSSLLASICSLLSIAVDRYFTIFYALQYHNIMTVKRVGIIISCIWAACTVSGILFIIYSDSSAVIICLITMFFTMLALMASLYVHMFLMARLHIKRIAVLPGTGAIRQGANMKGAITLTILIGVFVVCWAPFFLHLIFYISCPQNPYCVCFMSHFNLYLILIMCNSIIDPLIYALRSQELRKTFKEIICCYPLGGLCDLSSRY
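Material: human MC4R-expressing U2OS cells. Probe or stimulus: Melanotan II challenge. Dosing: 6.5 µM single dose. Times: 30-min compound, 1-h challenge, 1-h detection, room temperature. Technique: TR-FRET with Eu-cAMP and labeled anti-cAMP, 671 nm. Replication: singlicate.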
MC4R ag barr – MC4R agonists recruiting beta-arrestin, primary screen, cell-based, luminescence, agonist arm of biased-ligand search | Melanocortin receptor 4 (Homo sapiens), P32245 | U2OS MC4R beta-arrestin complementation; percent of melanotan II response, DMSO zero | activation, % at 8.9 µM | 0.98% of 360,000 active;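 active means activation above a per-plate cutoff, the mean activation of sample wells on that plate plus 3 SD, cut at about 8% in these data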
NOD2-RIPK2 inh – NOD2-RIPK2 binding disruptors in cells, primary screen, fluorescence, CHO cells, BLA complementation | 0.38% of 360,000 active | CCF4 ratio | Receptor-interacting serine/threonine-protein kinase 2 (Homo sapiens), O43353 | inhibition, % at 4.98 µM; in the data active means inhibition above about 21%
TLR4 MyD88 comp – inhibitors of TLR4-MyD88 association in cells, primary screen, cell-based, HeLa CL3-4, BLA complementation, FRET ratio. HeLa CL3-4 TLR4/MyD88 BLA complementation. inhibition, % at 8.4 µM. 0.18% of 200,000 active; in the data active means inhibition above about 25%
NOD2 RIPK2 conf – NOD2-RIPK2 binding disruptors, retest, confirmation, fluorescence, CHO cells, BLA complementation, triplicate; CCF4 FRET; 70% of 1,200 active; shares compounds with NOD2-RIPK2 inh; inhibition, % at 4.98 µM;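 active means mean inhibition across replicates above a set limit taken from the earlier primary screen, cut at about 21% in these data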
BLA counter – NOD2-RIPK2 counterscreen BLA reporter activity; 57% of 1,200 active; CHO BLA reporter, CCF4 FRET ratio; inhibition, % at 4.98 µM; shares compounds with NOD2-RIPK2 inh; AID 624371;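 active means mean inhibition above the low-control mean inhibition plus three low-control SD, cut at about 11% in these data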
A number is an active result; n = inactive; x = no result given.

SMILES | beta cell repl | TLR9-MyD88 inh | MC4R antag cAMP | MC4R ag barr | NOD2-RIPK2 inh | TLR4 MyD88 comp | NOD2 RIPK2 conf | BLA counter
COc1ccc(NC(=O)C(Cl)=C(Cl)Cl)cn1 | n | n | n | n | n | n | x | x
COc1ccc([N+](=O)[O-])c(S(=O)(=O)c2ccc(Cl)cc2)n1 | n | n | n | n | 21 | x | 48 | n
CS(=O)(=O)c1ccc(-c2cc(Br)sc2-c2ccc(F)cc2)cc1 | n | x | x | x | x | x | x | x
Cc1c(Cl)cccc1NC(=S)NCc1ccc(Cl)cc1 | n | n | n | n | 22 | n | n | n
COc1ccc(S(=O)(=O)N2CCCCC2)cc1NC(=O)Cn1cnc2c1c(=O)n(C)c(=O)n2C | n | n | n | n | n | x | x | x
COc1ccccc1C(=O)Nc1ccc(C)cc1C(=O)c1ccccc1 | n | n | n | n | 22 | n | n | n
COc1ccccc1Cc1c(C(C)(C)C)nc2cc(C)c(Br)c(C)n12 | x | x | x | x | 24 | x | n | 12
Cc1noc(C(=O)NCc2ccccc2)c1Cl | n | n | n | n | n | n | x | x
O=C1C=CC(=O)N1c1cccc(-c2ccccc2)c1 | n | n | 48 | n | 36 | x | 90 | 29
O=C(CNc1cccc([N+](=O)[O-])c1)N1CCN(S(=O)(=O)c2ccc(Cl)cc2)CC1 | n | n | n | n | n | x | x | x
CCc1ccc(NC(=O)Cn2c(=O)c3cccn3c3ccccc32)cc1 | n | n | n | n | 22 | x | n | n
CC(=O)C1(C)C(=O)N(c2ccc(F)cc2)C(=O)N1c1ccc(F)cc1 (configuration not stated) | x | n | n | n | n | x | x | x
Cc1cccc(C(=O)Nc2ccc(C(=O)/C=C/c3ccncc3)cc2)c1 | n | n | n | n | 56 | x | 76 | n
COc1ccc(/C=C/C(=O)c2cc(F)ccc2OC(=O)c2ccccc2OC)cc1OC | x | n | n | n | 22 | n | 22 | n
CC(C)(C)NC(=O)c1cccc(NC(=O)c2cccc(O)c2)c1 | n | n | n | n | n | n | x | x
CN(C)S(=O)(=O)c1ccc(Cl)c(C(=O)NNC(=O)Cn2ccc(C(F)(F)F)n2)c1 | n | n | n | n | n | x | x | x
O=C(CNC(=O)c1cccc([N+](=O)[O-])c1)OCCCC(=O)c1ccc(F)cc1 | n | n | n | n | 26 | x | n | n
CC(=O)c1nn(-c2ccccc2)cc1C(=O)c1ccc(C)cc1 | n | x | n | n | n | x | x | x
O=C1CCN2C=Nc3cccc4ccc1c2c34 | n | n | n | n | 23 | n | 32 | 38
CCN(CC)c1ccc2c(C)c(-c3ccc(N)cc3)c(=O)oc2c1 | n | n | n | n | 27 | n | 24 | 33
COC(=O)C1=CN(Cc2ccccc2)C=C(C(=O)OC)C1c1cc(F)ccc1F | n | n | n | n | n | x | x | x
COc1cc(/C=C2/C(=N)N3C(=NC2=O)SN=C3S(C)(=O)=O)ccc1OS(=O)(=O)c1ccc(C)cc1 | n | n | n | n | 23 | x | n | n
Cc1ccc(/C(C#N)=C\c2ccc(N3CCOCC3)o2)cc1 | n | n | n | n | 42 | n | 32 | 27
